# Data from ChEMBL document CHEMBL3352181, “Novel phenyl and pyridyl substituted derivatives of isoindolines: Synthesis, antitumor activity and DNA binding features” (Eur J Med Chem, 2014).
# Calls of active or inactive are those of the source. The calls are words filed in the database; no cut-off is given here.
# How the values were obtained:
# [1] = tested on: HepG2; assay: Induction of cell cycle arrest on human HepG2 cells assessed as accumulation at subG1 phase at 20 uM after 24 hrs by propidium iodide staining based flow cytometry (reference value: 3.1 +/- 0.9%); assay type: functional
# Outline: (§1)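 HepG2 or SW620 cells were seeded at 25000 per well. After 24 h they were treated, then harvested 24 or 48 h later. Attached cells were trypsinized, pooled with floating cells, PBS-washed and fixed in 70% ethanol. Cells were stained with PI 1 µg/mL plus RNase A 0.2 µg/mL, and 10 000 events were acquired by flow cytometry. Phase percentages come from DNA histograms, in duplicate, with ANOVA at p < 0.05.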
# [2] = tested on: HepG2; assay: Induction of cell cycle arrest on human HepG2 cells assessed as accumulation at subG1 phase at 50 uM after 24 hrs by propidium iodide staining based flow cytometry (reference value: 3.1 +/- 0.9%); assay type: functional; outline: as §1
# [3] = tested on: HepG2; assay: Induction of cell cycle arrest on human HepG2 cells assessed as accumulation at G1 phase at 20 uM after 24 hrs by propidium iodide staining based flow cytometry (reference value: 59.7 +/- 0.9%); assay type: functional
# [4] = tested on: HepG2; assay: Induction of cell cycle arrest on human HepG2 cells assessed as accumulation at G1 phase at 50 uM after 24 hrs by propidium iodide staining based flow cytometry (reference value: 59.7 +/- 0.9%); assay type: functional
# [5] = tested on: HepG2; assay: Induction of cell cycle arrest on human HepG2 cells assessed as accumulation at S phase at 20 uM after 24 hrs by propidium iodide staining based flow cytometry (reference value: 8.6 +/- 2.8%); assay type: functional
# [6] = tested on: HepG2; assay: Induction of cell cycle arrest on human HepG2 cells assessed as accumulation at S phase at 50 uM after 24 hrs by propidium iodide staining based flow cytometry (reference value: 8.6 +/- 2.8%); assay type: functional; outline: as §1
# [7] = tested on: HepG2; assay: Induction of cell cycle arrest on human HepG2 cells assessed as accumulation at G2/M phase at 20 uM after 24 hrs by propidium iodide staining based flow cytometry (reference value: 31.7 +/- 1.9%); assay type: functional
# [8] = tested on: HepG2; assay: Induction of cell cycle arrest on human HepG2 cells assessed as accumulation at G2/M phase at 50 uM after 24 hrs by propidium iodide staining based flow cytometry (reference value: 31.7 +/- 1.9%); assay type: functional
# [9] = tested on: HepG2; assay: Induction of cell cycle arrest on human HepG2 cells assessed as accumulation at subG1 phase at 20 uM after 48 hrs by propidium iodide staining based flow cytometry (reference value: 2.8 +/- 0.3%); assay type: functional; outline: as §1
# [10] = tested on: HepG2; assay: Induction of cell cycle arrest on human HepG2 cells assessed as accumulation at subG1 phase at 50 uM after 48 hrs by propidium iodide staining based flow cytometry (reference value: 2.8 +/- 0.3%); assay type: functional; outline: as §1
# [11] = tested on: HepG2; assay: Induction of cell cycle arrest on human HepG2 cells assessed as accumulation at G1 phase at 20 uM after 48 hrs by propidium iodide staining based flow cytometry (reference value: 55.0 +/- 4.8%); assay type: functional
# [12] = tested on: HepG2; assay: Induction of cell cycle arrest on human HepG2 cells assessed as accumulation at G1 phase at 50 uM after 48 hrs by propidium iodide staining based flow cytometry (reference value: 55.0 +/- 4.8%); assay type: functional
# [13] = tested on: HepG2; assay: Induction of cell cycle arrest on human HepG2 cells assessed as accumulation at S phase at 20 uM after 48 hrs by propidium iodide staining based flow cytometry (reference value: 0 +/- 0%); assay type: functional; outline: as §1
# [14] = tested on: HepG2; assay: Induction of cell cycle arrest on human HepG2 cells assessed as accumulation at S phase at 50 uM after 48 hrs by propidium iodide staining based flow cytometry (reference value: 0 +/- 0%); assay type: functional; outline: as §1
# [15] = tested on: HepG2; assay: Induction of cell cycle arrest on human HepG2 cells assessed as accumulation at G2/M phase at 20 uM after 48 hrs by propidium iodide staining based flow cytometry (reference value: 45.0 +/- 4.8%); assay type: functional
# [16] = tested on: HepG2; assay: Induction of cell cycle arrest on human HepG2 cells assessed as accumulation at G2/M phase at 50 uM after 48 hrs by propidium iodide staining based flow cytometry (reference value: 45.0 +/- 4.8%); assay type: functional
# [17] = tested on: HepG2; assay: Induction of apoptosis in human HepG2 cells assessed as induction of cytoplasmic shrinkage at 25 uM after 24 hrs by Annexin V-Fluos staining based fluorescent microscopy; assay type: functional, cell-based
# Outline: (§2)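 Cells seeded on chamber slides at 4000 per well and treated 24 h (HepG2 at 25 or 50 µM; SW620 at 50 µM). Incubated 15 min with Annexin V-Fluos reagent plus propidium iodide, washed in PBS, and examined by fluorescence microscopy for morphology and labelling.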
# [18] = tested on: HepG2; assay: Induction of apoptosis in human HepG2 cells assessed as apoptotic bodies at 25 uM after 24 hrs by Annexin V-Fluos staining based fluorescent microscopy; assay type: functional, cell-based; outline: as §2
# [19] = target: T1, DNA topoisomerase 1 (Homo sapiens) (UniProt P11387); assay: Inhibition of human topoisomerase 1 assessed as topoisomerase poison activity by measuring generation of open circular DNA using supercoiled pUC19 DNA at 5 to 50 uM by agarose gel electrophoresis
# T1 sequence (whole entry): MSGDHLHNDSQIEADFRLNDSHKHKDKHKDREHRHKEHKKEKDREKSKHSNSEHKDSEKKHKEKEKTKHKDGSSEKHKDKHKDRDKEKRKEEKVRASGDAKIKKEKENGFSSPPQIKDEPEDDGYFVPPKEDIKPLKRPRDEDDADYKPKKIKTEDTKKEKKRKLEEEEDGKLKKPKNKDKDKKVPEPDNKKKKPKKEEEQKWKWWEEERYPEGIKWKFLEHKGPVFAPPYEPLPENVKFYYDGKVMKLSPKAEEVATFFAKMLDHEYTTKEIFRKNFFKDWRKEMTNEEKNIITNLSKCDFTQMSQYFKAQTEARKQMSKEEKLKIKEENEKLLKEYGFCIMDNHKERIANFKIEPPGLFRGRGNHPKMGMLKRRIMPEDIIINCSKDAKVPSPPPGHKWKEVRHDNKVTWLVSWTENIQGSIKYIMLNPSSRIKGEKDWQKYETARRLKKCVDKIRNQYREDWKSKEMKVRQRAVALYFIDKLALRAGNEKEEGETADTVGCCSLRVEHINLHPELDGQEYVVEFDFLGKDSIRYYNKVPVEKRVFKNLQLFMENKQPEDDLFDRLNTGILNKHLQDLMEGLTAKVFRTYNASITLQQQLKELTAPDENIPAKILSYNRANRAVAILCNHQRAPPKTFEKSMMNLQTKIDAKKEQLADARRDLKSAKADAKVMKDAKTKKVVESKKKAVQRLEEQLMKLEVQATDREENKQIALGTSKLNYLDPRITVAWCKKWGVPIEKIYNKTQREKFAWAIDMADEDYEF
# Outline: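 Supercoiled pUC19 plasmid was incubated with human topoisomerase I and graded compound concentrations. Reactions were stopped with SDS and proteinase K. DNA forms were resolved on 1% agarose in TBE (2 h, 120 V), post-stained with ethidium bromide and photographed under UV. Poisoning was read as appearance of nicked DNA, with camptothecin as the positive control.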
# [20] = tested on: Nucleic Acid; assay: Induction of DNA intercalation in supercoiled pUC19 DNA in presence of human topoisomerase 1 assessed as effect on topoisomerase 1-mediated DNA relaxation at 5 to 50 uM by agarose gel electrophoresis; assay type: nucleic-acid assay; conditions: Escherichia coli
# Outline: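 Supercoiled pUC19 incubated with human topoisomerase I and graded compound concentrations. Stopped with SDS/proteinase K. DNA forms resolved on 1% agarose in TBE, 2 h at 120 V, stained post-run with ethidium bromide and viewed under UV. Camptothecin was the topo I poison control.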
# [21] = tested on: MCF7; assay: Antiproliferative activity against human MCF7 cells assessed as inhibition of cell proliferation after 72 hrs by MTT assay; assay type: functional, cell-based
# Outline: (§3)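 Cells grown as monolayers in DMEM with 10% FBS, 2 mM L-glutamine, penicillin/streptomycin, 37 °C, 5% CO2. Seeded at 5000/well on day 0. Compounds added after 24 h as five serial dilutions (0,01 to 100 µM), DMSO ≤0.1%, then 72 h. MTT read-out converted to percentage growth. IC50 by linear regression; quadruplicates in three experiments.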
# [22] = (§4) Antiproliferative activity against human SW620 cells assessed as inhibition of cell proliferation after 72 hrs by MTT assay; assay type: functional, cell-based, SW-620; conditions: Homo sapiens, SW-620, 72 h; outline: as §3
# [23] = tested on: SW-620; assay: as §4; assay type: functional, cell-based; outline: as §3
# [24] = tested on: HepG2; assay: Antiproliferative activity against human HepG2 cells assessed as inhibition of cell proliferation after 72 hrs by MTT assay; assay type: functional, cell-based; outline: as §3
# [25] = tested on: BJ; assay: Antiproliferative activity against human BJ cells assessed as inhibition of cell proliferation after 72 hrs by MTT assay; assay type: cell-based; conditions: 72 h; outline: as §3
# [26] = tested on: HeLa; assay: Antiproliferative activity against human HeLa cells assessed as inhibition of cell proliferation after 72 hrs by MTT assay; assay type: functional, cell-based; outline: as §3
structure (smiles),measurement,setting,value
O=[N+]([O-])c1ccc(/N=C2\c3ccccc3CN2c2ccc([N+](=O)[O-])cc2)cc1,Activity,[1],6.6%
same,Activity,[2],8.3%
same,Activity,[3],58.8%
same,Activity,[4],55%
same,Activity,[5],25.6%
same,Activity,[6],27.6%
same,Activity,[7],15.6%
same,Activity,[8],17.4%
same,Activity,[9],4.4%
same,Activity,[10],4.3%
same,Activity,[11],53.7%
same,Activity,[12],59.7%
same,Activity,[13],1.3%
same,Activity,[14],0.8%
same,Activity,[15],44.9%
same,Activity,[16],39.4%
same,Activity,[17],Active
same,Activity,[18],Active
same,inhibition,[19],inactive
same,Activity,[20],inactive
same,inhibition,[21],Dose-dependent effect
same,IC50,"[21]; Homo sapiens, MCF7, 72 h",8.14 µM
same,IC50,[22],33.4 µM
same,inhibition,[23],Dose-dependent effect
same,inhibition,[24],Dose-dependent effect
same,IC50,"[24]; HepG2, 72 h",9.65 µM
same,IC50,"[25]; Homo sapiens, BJ",75.3 µM
same,inhibition (INH),"[25]; human, bj",Dose-dependent effect
same,inhibition,[26],Dose-dependent effect
same,IC50,"[26]; Homo sapiens, HeLa, 72 h",7.69 µM
